High-throughput results from PubChem BioAssay.
In the library only some 3.5% were active in any assay of this set; here they are far more common.
RGS4 inh: RGS4 inhibitors, primary screen, cell-based, HEK293 M3R inducible RGS4, calcium flux; AID 463165, 2010; hit rate 0.45% among 310,000; B-score at 10 µM; Regulator of G-protein signaling 4 (Homo sapiens), P49798; Fluo-4 calcium flux; stronger effect = higher value; triggered by carbachol at its EC20;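 active = B-score, a plate-corrected calcium signal, over three deviations above library mean, with baseline fluorescence within five deviations of library mean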;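 also: RGS4 expression induced by doxycycline in cells with stable M3 receptor; B-score is computed from the integrated fluorescence ratio over baseline after carbachol; higher B-score means a larger calcium signal and so more RGS4 inhibition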
Target sequence (P49798 whole entry, looked up): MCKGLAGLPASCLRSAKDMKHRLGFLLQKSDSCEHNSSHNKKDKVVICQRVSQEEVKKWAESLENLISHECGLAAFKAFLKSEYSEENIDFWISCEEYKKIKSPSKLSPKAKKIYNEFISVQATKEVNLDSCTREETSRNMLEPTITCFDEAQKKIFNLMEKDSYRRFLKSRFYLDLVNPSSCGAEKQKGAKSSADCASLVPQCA
MrgX1 agonist: agonists of human MrgX1 receptor, primary screen, HEK293 cells, Fluo-4 calcium flux | Mas-related G-protein coupled receptor member X1 (Homo sapiens), Q96LB2 | Fluo-4 calcium fluorescence, agonist mode; stronger effect = higher value | B-score at 10 µM | hit rate 0.44% among 310,000 | AID 588627, 2011;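 active = calcium response B-score plate-corrected fluorescence ratio at least 3 library SD, with starting fluorescence B-score inside 5 SD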
Target sequence (Q96LB2 whole entry, looked up): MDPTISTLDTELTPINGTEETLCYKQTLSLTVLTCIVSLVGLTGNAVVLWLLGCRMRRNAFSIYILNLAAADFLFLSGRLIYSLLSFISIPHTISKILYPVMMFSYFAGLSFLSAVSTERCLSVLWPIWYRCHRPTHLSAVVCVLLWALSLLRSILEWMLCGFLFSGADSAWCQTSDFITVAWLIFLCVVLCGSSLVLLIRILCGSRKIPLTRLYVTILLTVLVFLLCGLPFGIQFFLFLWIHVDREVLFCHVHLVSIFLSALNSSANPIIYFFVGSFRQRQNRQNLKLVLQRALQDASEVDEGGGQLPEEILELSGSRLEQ
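Material: MrgX1-expressing HEK293 cells / Dosing: compound as first of three additions / Incubation: overnight seeding, then 1 h dark dye loading / Signal: Fluo-4 NW calcium fluorescence / Evaluation: B-scored fluorescence response ratio / Benchmarks: positive and negative control wells on each plate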
MrgX1 PAM: positive allosteric modulators of MrgX1, primary screen, HEK293 cells, Fluo-4 calcium flux | Mas-related G-protein coupled receptor member X1 (Homo sapiens), Q96LB2 | FDSS; stronger effect = higher value | B-score at 10 µM | hit rate 0.63% among 310,000 | AID 588675, 2011;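 active = plate-corrected calcium response at least 3 library SD above typical, normal starting fluorescence, not activating the receptor alone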;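 also: compound read alongside a low EC10 to EC30 dose of BAM8-22 agonist; peak minus trough fluorescence over baseline measured at the second addition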
MrgX1 antag: antagonists of human MrgX1 receptor, primary screen, HEK293 cells, Fluo-4 calcium flux; Mas-related G-protein coupled receptor member X1 (Homo sapiens), Q96LB2; BAM8-22 antagonism; stronger effect = lower value; B-score at 10 µM; hit rate 1.3% among 310,000;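 active = calcium-response B-score plate-corrected more than 3 library SD below zero, starting fluorescence within 5 deviations, no agonist response on first addition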;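 also: peak minus trough fluorescence over baseline after final BAM8-22 challenge near maximal dose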
RGS4 act: RGS4 potentiators or activators, primary screen, cell-based, HEK293 M3R inducible RGS4, calcium flux | carbachol calcium flux Fluo4; stronger effect = lower value | B-score at 10 µM | hit rate 0.92% among 310,000;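 active = B-score of the integrated calcium signal more than 4 SD below the library mean, with starting fluorescence not abnormally high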;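 also: negative B-score means reduced calcium response which marks RGS4 activation or potentiation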
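test system = HEK293 cells with stable M3R and inducible RGS4 | schedule = recording 10 s baseline at 1 Hz, 100 s post-agonist | technique = Fluo4-AM (2 µM) calcium-flux fluorescence, kinetic read | measure = Agonist-evoked peak-minus-minimum fluorescence over baseline, integrated ratio, B score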
RGS4 inh valid: enhanced carbachol calcium response, M3R/RGS4 cells, RGS4 inhibitor project, cell-based, validation screen, HEK293 M3R/RGS4, calcium flux. shares compounds with RGS4 inh. carbachol calcium Fluo-4 fluorescence; carbachol added at its EC20; 0 = buffer wells, 100 = carbachol control. calcium response, % at 10 µM. hit rate 65% among 1,700. AID 492999, 2010;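 active = duplicate-averaged calcium response above the buffer-only control mean plus 5 SD of those controls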;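 also: integrated fluorescence ratio F max minus min over baseline F0; higher response in RGS4-induced cells means RGS4 inhibition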
M3R Ca ctr: carbachol calcium response in non-induced M3R cells, confirmation, counter-screen for RGS4 inhibitor project, cell-based, HEK293 M3R | activity (percent), % at 10 µM | carbachol calcium Fluo-4; submaximal (EC20) carbachol stimulus; buffer wells 0%, carbachol control wells 100% | hit rate 20% among 1,900 | AID 493000, 2010 | shares compounds with RGS4 inh; call rule not given here;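 also: RGS4 induction absent so cells express M3R without RGS4; higher means more calcium signal and flags a non-specific hit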
RGS4 inh ctr2: second RGS4 inhibitor counter-screen in uninduced cells lacking carbachol; shares compounds with RGS4 inh; HEK293 M3R/RGS4 non-induced, Fluo-4 calcium, no carbachol; normalised: buffer wells 0%, carbachol wells 100%; calcium response (agonist-mode artifact), % at 10 µM; hit rate 22% among 1,900; AID 493001;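 active = duplicate-averaged calcium rise in uninduced cells above buffer wells' mean plus 5 SD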
Of the large screens only hits and unclear results are named; the others gave an inactive call (follow-up assays come after a bar, where shown).

CCOC(=O)[C@@H]1[C@H]2COc3ccccc3[C@@H]2N2C(=O)N(c3ccccc3)C(=O)[C@]12C	none | RGS4 inh valid inactive | M3R Ca ctr inactive | RGS4 inh ctr2 inactive
O=[N+]([O-])c1cc(Cl)c2cccnc2c1O	none | M3R Ca ctr inactive | RGS4 inh ctr2 134%
CN(CC(=O)Nc1ccc(Cl)c(C(F)(F)F)c1)C(=O)Cc1c[nH]c2ccccc12	RGS4 inh 5.94 | RGS4 inh valid 18.5% | M3R Ca ctr inactive | RGS4 inh ctr2 inactive
CC(C)(CC(=O)O)CC(=O)N1CCN(c2cc(C(F)(F)F)nc3ccccc23)CC1	RGS4 inh 5 | RGS4 inh valid inactive | M3R Ca ctr inactive | RGS4 inh ctr2 inactive
COc1cccc(-c2c(C(=O)N/N=C/c3cccs3)nnn2-c2nonc2N)c1	MrgX1 antag -7.58 | M3R Ca ctr 40.0% | RGS4 inh ctr2 inactive
O=[N+]([O-])c1cc(Cl)cc(/C=N/NC(=S)Nc2ccc(S(=O)(=O)N3CCOCC3)cc2)c1O	none | RGS4 inh valid inactive | M3R Ca ctr inactive | RGS4 inh ctr2 inactive
CC1(C)Oc2ccc(C(=O)N/N=C/c3ccc(O)cc3)cc2NC1=O	none
O=C1/C(=C/c2cccnc2)CC/C1=C\c1cccnc1	RGS4 inh 6.94 | RGS4 inh valid 19.5% | M3R Ca ctr inactive | RGS4 inh ctr2 inactive
CCOCCSc1n[nH]c(=O)n1CCc1ccccc1	none
O=[N+]([O-])c1ccccc1-c1cc(-c2ccccc2O)n[nH]1	none | RGS4 inh valid inactive | M3R Ca ctr inactive | RGS4 inh ctr2 inactive
Cc1ccc(-n2nc3c(=O)n(CC(=O)NCc4ccccc4)nc(C)c3c2C)cc1	none | RGS4 inh valid inactive | M3R Ca ctr inactive | RGS4 inh ctr2 inactive
CS(=O)(=O)N(CC(=O)N1CCN(c2cccc(Cl)c2)CC1)C1CCCCC1	none
CC(=O)c1cc2ccc(O)cc2oc1=O	none
Cc1cc2cc(C(c3nnnn3Cc3ccco3)N3CCc4ccccc43)c(=O)[nH]c2cc1C (stereo not given)	RGS4 inh 5.3 | RGS4 inh valid 13% | M3R Ca ctr inactive | RGS4 inh ctr2 inactive
CCOc1cccc(-c2c(C(=O)N/N=C/c3ccsc3)nnn2-c2nonc2N)c1	none | M3R Ca ctr inactive | RGS4 inh ctr2 inactive
O=C(O)CCN1C(=O)/C(=C\c2ccc(-c3nc4ccccc4s3)o2)SC1=S	none | RGS4 inh valid inactive | M3R Ca ctr inactive | RGS4 inh ctr2 54%
O=C(NNS(=O)(=O)c1ccc(F)c(Cl)c1)c1cccc(S(=O)(=O)N2CCOCC2)c1	none
O=C(/C=C/Nc1ccc(F)c(F)c1)c1cccs1	none
CC(C)c1nc(SCC(=O)Nc2ccc(C(=O)O)cc2)c2c3c(sc2n1)CCCC3	RGS4 inh 4.7 | RGS4 inh valid 13% | M3R Ca ctr inactive | RGS4 inh ctr2 inactive
O=C(CO/N=C1\CCCc2nonc21)Nc1ccc(Br)cc1	none
Cc1nc(=O)c(-c2ccccc2)c(C)n1-c1ccc(S(N)(=O)=O)cc1	none
Nc1nc2ccc(S(=O)(=O)c3ccc4nc(N)sc4c3)cc2s1	RGS4 inh 6.3 | RGS4 inh valid inactive | M3R Ca ctr inactive | RGS4 inh ctr2 inactive
O=c1cc(N=Nc2ccc(Cl)cc2)[nH]c(=O)[nH]1	RGS4 inh 16.7 | RGS4 inh valid 22.5% | M3R Ca ctr inactive | RGS4 inh ctr2 inactive
CC(=O)Nc1ccc(NC(=O)C(C)OC(=O)/C(C#N)=C/c2ccc(N(C)C)cc2)cc1 (stereo not given)	none
Cc1cccc(NC(=O)CC2C(=O)NCCN2C(=O)Nc2ccc(Cl)cc2)c1 (stereo not given)	RGS4 inh 9.1 | RGS4 inh valid 26% | M3R Ca ctr 46% | RGS4 inh ctr2 inactive
CCOc1cccc(-c2c(C(=O)N/N=C/c3ccco3)nnn2-c2nonc2N)c1	none | RGS4 inh valid inactive | M3R Ca ctr inactive | RGS4 inh ctr2 inactive
CCCCNc1c(C(=O)OCC)c(C)nc2c1cnn2CC	RGS4 inh 10 | RGS4 inh valid 7.5% | M3R Ca ctr 28% | RGS4 inh ctr2 inactive
CCCc1cc(=O)oc2cc(C)cc(OC(C)C(=O)NCC(O)c3ccccc3)c12 (stereo not given)	none
CC(=O)N(Cc1ccccc1C)c1cccc(C)c1C	none
O=C(CSc1nc2ccccc2[nH]1)Nc1nc(-c2ccc(Br)cc2)cs1	RGS4 inh 6.6 | RGS4 inh valid 6.0% | M3R Ca ctr inactive | RGS4 inh ctr2 inactive
NNC(=O)C1=NOC(CNc2ncc(C(F)(F)F)cc2Cl)C1 (stereo not given)	none
CCC1CCCCN1CCNC(=O)CCS(=O)(=O)c1ccc(Br)cc1 (stereo not given)	none
CCC1(CC)Cc2ccccc2-c2nc(NCCO)[nH]c(=O)c21	RGS4 inh 26 | RGS4 inh valid 101% | M3R Ca ctr 84% | RGS4 inh ctr2 inactive
COc1ccc2o/c(=N\O)c(C(=O)Nc3ccc(C)cc3)cc2c1	RGS4 inh 11.8 (no result: MrgX1 agonist, MrgX1 PAM, MrgX1 antag) | RGS4 inh valid 14.5% | M3R Ca ctr inactive | RGS4 inh ctr2 inactive
CCCCC(=O)N/N=C(/C)C1=C(C)C(C)(C)OC1=O	none
COc1cc(/C=C2\S/C(=N/S(=O)(=O)c3ccccc3)NC2=O)c([N+](=O)[O-])cc1OC	RGS4 inh 6.79 | RGS4 inh valid 30.0% | M3R Ca ctr 68.5% | RGS4 inh ctr2 inactive
COc1ccc(C2c3c(-c4ccccc4O)n[nH]c3C(=O)N2Cc2ccco2)cc1OC (stereo not given)	none
O=C(Nc1ccc2nc3n(c(=O)c2c1)CCCCC3)c1c(F)ccc([N+](=O)[O-])c1F	RGS4 inh 5.16, MrgX1 agonist 37.3 | RGS4 inh valid 33.0% | M3R Ca ctr inactive | RGS4 inh ctr2 12.0%
O=C1/C(=C/c2ccc([N+](=O)[O-])cc2)C=C(c2ccccc2)N1c1ccc(O)cc1	RGS4 inh 5.08 | RGS4 inh valid 9.0% | M3R Ca ctr inactive | RGS4 inh ctr2 inactive
CN(C)c1cccc(C(=O)OCC(=O)NC2CCCC2)c1	none
Cc1ccc(S(=O)(=O)Nc2ccc(C(=O)N3CCCC3)cc2)c(C)c1NS(C)(=O)=O	none
O=C(Nc1ccncc1)c1ccc(Cl)c(S(=O)(=O)N2CCCCC2)c1	none
COc1cc(-c2cc(C(=O)N(C)Cc3ccccc3)c3ccccc3n2)cc(OC)c1OC	none
COc1cc(C(C(=O)NC2CCCCC2)N(C(=O)Cc2c[nH]c3ccccc23)c2ccccc2C)cc(OC)c1OC (stereo not given)	RGS4 inh 4.9 | RGS4 inh valid 7.5% | M3R Ca ctr inactive | RGS4 inh ctr2 inactive
